Measured values from ChEMBL document CHEMBL1759995, “Potential CRF1R PET imaging agents: N-fluoroalkyl-8-(6-methoxy-2-methylpyridin-3-yl)-2,7-dimethyl-N-alkylpyrazolo[1,5-a][1,3,5]triazin-4-amines” (Bioorg Med Chem Lett, 2011).

Tests used:
[1] = Lipophilicity, log D of the compound in octanol-phosphate buffer at pH 7.4 by Shake flask method; type: physicochemical
In short: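 Shake-flask partitioning between 25 mM phosphate buffer (pH 7.4) and octanol, both pre-saturated by mixing and standing overnight. A 1.0 mg sample dissolved in 1 mL octanol and added to 50 mL octanol-saturated buffer.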

[2] = target: T1, Corticotropin-releasing factor receptor 1 (Rattus norvegicus, UniProt P35353); assay: Displacement of [125I]-o-CRF from CRF1 receptor in rat frontal cortex by rapid filtration technique; type: tissue-based
T1 sequence (P35353 whole entry): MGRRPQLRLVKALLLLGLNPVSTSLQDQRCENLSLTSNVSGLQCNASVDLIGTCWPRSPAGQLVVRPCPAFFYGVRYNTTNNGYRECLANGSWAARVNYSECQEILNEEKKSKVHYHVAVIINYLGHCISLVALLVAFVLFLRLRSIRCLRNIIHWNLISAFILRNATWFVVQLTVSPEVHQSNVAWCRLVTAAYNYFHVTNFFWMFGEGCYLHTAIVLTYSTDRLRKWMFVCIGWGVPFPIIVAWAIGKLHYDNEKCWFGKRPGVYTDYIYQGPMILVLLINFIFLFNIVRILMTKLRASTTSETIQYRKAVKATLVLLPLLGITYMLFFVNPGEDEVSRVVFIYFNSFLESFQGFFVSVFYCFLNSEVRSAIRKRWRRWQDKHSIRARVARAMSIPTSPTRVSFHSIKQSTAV
In short: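 Frozen rat frontal cortex homogenized in 50 mM HEPES (pH 7.0 at 23 °C) with MgCl2, EGTA, protease inhibitors, 0.005% Triton X-100, bacitracin and 0.1% ovalbumin; pellet washed twice by centrifugation at 32,000 g. Membranes (25 µg/well) incubated with 150 pM 125I-o-CRF and compounds 2 h at 21 °C. Bound ligand captured on PEI-treated GF/B filters, washed with ice-cold PBS/0.01% Triton. IC50 from inhibition of specific binding.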

SMILES | logD [1] | IC50 [2] [nM]
COCCN(CCCF)c1nc(C)nc2c(-c3cnc(OC)nc3OC)c(C)nn12 | 1.8 | > 10000
COc1ccc(-c2c(C)nn3c(N(CCC#N)CCCF)nc(C)nc23)c(C)n1 | 3.5 | 6.5
COCCN(CCCF)c1nc(C)nc2c(-c3cnc(OC)nc3)c(C)nn12 | 3.2 | 390
COCCN(CCF)c1nc(C)nc2c(-c3ccc(OC)nc3C)c(C)nn12 | 4.6 | 5.5
CCN(CCCF)c1nc(C)nc2c(-c3ccc(OC)nc3C)c(C)nn12 | 4.8 | 1.6
COCCN(CCCF)c1nc(C)nc2c(-c3ccc(OC)nc3C)c(C)nn12 | 4.1 | 1.9
CCN(CCF)c1nc(C)nc2c(-c3ccc(OC)nc3C)c(C)nn12 | 4.5 | 5.8
COCCN(CCCF)c1nc(C)nc2c(-c3ccc(OC)nc3)c(C)nn12 | 3.4 | 35
